In ChEMBL document CHEMBL1124859, “Nonsteroidal antiinflammatory drug hydroxamic acids. Dual inhibitors of both cyclooxygenase and 5-lipoxygenase” (J Med Chem, 1990):

Assays:
[1] = test system: Rattus norvegicus; test: In vivo ulcerogenicity was determined after peroral administration in rat; format: functional
Summary of the method: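 Rats were dosed orally. The ulcerogenic dose (UD50) was taken as the oral dose in mg/kg that produced ulcers in 50% of the rats tested.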

[2] = species on record: Rattus norvegicus; test: Relative binding affinity to 5-lipoxygenase and cyclooxygenase
[3] = molecular target: T1, Polyunsaturated fatty acid 5-lipoxygenase (Rattus norvegicus, UniProt P12527); test: Inhibition of 5-lipoxygenase in intact RBL-1 cell line; format: cell-based
T1 sequence (P12527 whole entry): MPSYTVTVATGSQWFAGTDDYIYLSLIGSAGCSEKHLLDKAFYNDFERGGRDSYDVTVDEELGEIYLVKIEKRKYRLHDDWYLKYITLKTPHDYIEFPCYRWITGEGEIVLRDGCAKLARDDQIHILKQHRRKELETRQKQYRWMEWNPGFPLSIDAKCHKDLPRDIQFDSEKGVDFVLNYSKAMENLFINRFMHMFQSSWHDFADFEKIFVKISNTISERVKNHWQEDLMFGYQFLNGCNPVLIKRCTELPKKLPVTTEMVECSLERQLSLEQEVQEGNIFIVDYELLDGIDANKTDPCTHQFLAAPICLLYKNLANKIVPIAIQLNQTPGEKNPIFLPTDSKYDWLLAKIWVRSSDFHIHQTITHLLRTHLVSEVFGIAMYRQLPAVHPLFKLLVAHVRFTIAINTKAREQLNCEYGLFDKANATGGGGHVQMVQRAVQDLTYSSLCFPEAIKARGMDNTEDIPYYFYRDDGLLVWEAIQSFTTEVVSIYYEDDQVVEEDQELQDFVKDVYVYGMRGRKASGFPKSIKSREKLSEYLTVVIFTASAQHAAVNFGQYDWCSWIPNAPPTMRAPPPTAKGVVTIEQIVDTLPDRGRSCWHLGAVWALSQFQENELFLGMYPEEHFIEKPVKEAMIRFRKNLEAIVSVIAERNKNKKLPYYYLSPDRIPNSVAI
Summary of the method: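 RBL-1 cells at 2 × 10⁶ cells/mL were held in PBS with 1.0 mM Ca²⁺. They were incubated with or without inhibitor for 7 min at 37 °C, with 5 μM ionophore A-23187. LTB₄ was measured by radioimmunoassay. IC50 came from regression of percent inhibition against inhibitor concentration; otherwise percent inhibition at the highest concentration tested was given.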

[4] = test system: Rattus norvegicus; test: In vivo percent inhibition of carrageenan foot-pad edema (CFE) after peroral administration was determined.; format: functional
Summary of the method: (§1)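 Compounds were given orally to rats at the stated doses in mg/kg. Groups held 7–14 animals each. Foot-pad edema was scored as percent inhibition against controls, or as the dose giving a set level of inhibition (ID25 or ID40).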

[5] = test system: Rattus norvegicus; test: In vivo percent inhibition of mycobacterium foot-pad edema (MFE) after peroral administration was determined.; format: functional; summary of the method: as §1
[6] = test system: Rattus norvegicus; test: In vivo ulcerogenicity was determined after peroral administration at a dose of 200 mg/kg in rat; No significant ulceration; format: functional, organism-based; design: dose 200 mg/kg

Structure (SMILES)	IC50 ratio [2]	IC50 ([3]; read-out: IC50) [µM]	ID40 [5] [mg/kg]	other results
CONC(=O)Cc1c(C)n(C(=O)c2ccc(Cl)cc2)c2ccc(OC)cc12	> 120			UD50 [1]: 42 mg/kg
Cc1ccc(Cl)c(Nc2ccccc2C(=O)N(C)O)c1Cl			2.5	ID25 [4]: 0.2 mg/kg; UD50 [6]: No significant inhibition
CONC(=O)CC1=C(C)/C(=C/c2ccc([S+](C)[O-])cc2)c2ccc(F)cc21 (centres undefined)		26		
COc1ccc2c(c1)c(CC(=O)O)c(C)n2C(=O)c1ccc(Cl)cc1 [INDOMETHACIN]		> 100	0.21	UD50 [1]: 5.4 mg/kg
CC1=C(CC(=O)O)c2cc(F)ccc2/C1=C\c1ccc([S+](C)[O-])cc1 (centres undefined)		> 100		
Cc1ccc(Cl)c(Nc2ccccc2C(=O)[O-])c1Cl.O.[Na+] [MECLOFENAMATE SODIUM]			0.39	ID25 [4]: 8.2 mg/kg; UD50 [1]: 36 mg/kg
CC(C)Cc1ccc(C(C)C(=O)O)cc1 (centres undefined) [IBUPROFEN]				IC50 ([3]; rbl-1): No significant inhibition
COc1ccc2c(c1)c(CC(=O)N(O)C(C)C)c(C)n2C(=O)c1ccc(Cl)cc1			0.82	UD50 [6]: No significant inhibition
Cc1ccc(Cl)c(Nc2ccccc2C(=O)NO)c1Cl			27	UD50 [6]: No significant inhibition
CONC(=O)c1ccccc1Nc1c(Cl)ccc(C)c1Cl			24	ID25 [4]: 1.3 mg/kg; UD50 [6]: No significant inhibition

Continued, in another order:

IC50 ratio [2]	IC50 ([3]; read-out: IC50) [µM]	Structure (SMILES)	ID40 [5] [mg/kg]	other results
0.06	1.2	CC(C)Cc1ccc(C(C)C(=O)N(C)O)cc1 (centres undefined)		
> 5.5	> 32	CONC(=O)C(C)c1ccc(CC(C)C)cc1 (centres undefined)		
2	20	CC(C)Cc1ccc(C(C)C(=O)NO)cc1 (centres undefined) [IBUPROXAM]		
6.8		COc1ccc2c(c1)c(CC(=O)NO)c(C)n2C(=O)c1ccc(Cl)cc1 [OXAMETACIN]		UD50 [1]: 103 mg/kg
